From ChEMBL document CHEMBL4715751, “Novel N-substituted indole Schiff bases as dual inhibitors of cyclooxygenase-2 and 5-lipoxygenase enzymes: Synthesis, biological activities in vitro and docking study” (Eur J Med Chem, 2016)
Activity calls are given as the source filed them. No cut-off for these calls is given here.

Tests used:
HUVEC [1] = assay: Antiinflammatory activity in HUVEC assessed as reduction in TNF-alpha-induced E-selectin expression at 50 uM preincubated for 30 mins followed by TNF-alpha addition and measured after 4 hrs by ELISA; format: functional; settings: Homo sapiens, time 4.5 hrs
In short: (§1)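 HUVECs seeded at 1×10^4/well and grown to confluence; indole derivatives (50 μM) added 30 min before TNFα 10 ng/ml, then 4 h further incubation. Cells fixed and E-selectin (ELAM) measured by ELISA. Parallel Calcein AM read-out monitored non-specific toxicity. Curcumin 10 μM served as positive control.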

CCRF-CEM = assay: Cytotoxicity against human CEM cells assessed as reduction in cell viability after 72 hrs by calcein-AM staining based fluorescence analysis
In short: (§2)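 Cells in DMEM with 10% FBS, 2 mmol/l L-glutamine, penicillin/streptomycin, 37 °C, 5% CO2. About 1.0×10^5 cells/ml plated, stabilized 24 h, then compounds added from DMSO stocks (final DMSO ≤0.6%), six 3-fold dilutions, top final concentration generally 50 µM. After 72 h, Calcein AM added for 1 h. Fluorescence expressed as % of DMSO controls; IC50 taken from dose-response curves. Means ±SD of three independent experiments in triplicate.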

MCF7 = assay: Cytotoxicity against human MCF7 cells assessed as reduction in cell viability after 72 hrs by calcein-AM staining based fluorescence analysis; settings: MCF7, 72 h; in short: as §2
HeLa = assay: Cytotoxicity against human HeLa cells assessed as reduction in cell viability after 72 hrs by calcein-AM staining based fluorescence analysis; in short: as §2
BJ = assay: Cytotoxicity against human BJ cells assessed as reduction in cell viability after 72 hrs by calcein-AM staining based fluorescence analysis; in short: as §2
HUVEC [2] = assay: Cytotoxicity against HUVEC assessed as reduction in cell viability measured after 24 hrs by calcein-AM staining based fluorescence analysis; design: species or system Homo sapiens; settings: for Activity: human, huvec, time 24 hrs
[3] = Inhibition of potato 5-LOX assessed as reduction in hydroperoxide level by EIA method; design: species or system Solanum tuberosum
In short: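 Potato 5-LOX kit detecting hydroperoxides formed by lipoxygenation. Compounds dissolved in minimal DMSO and diluted in 0.1 M Tris HCl, pH 7.4, tested at 0.001, 1, 5, 10 μM. IC50 derived per the manufacturer's instructions, mean of two determinations.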

[4] = biological target: T1, Prostaglandin G/H synthase 1 (Ovis aries, UniProt P05979); assay: Inhibition of ovine COX-1 assessed as appearance of oxidized TMPD level by EIA method
T1 sequence (P05979 whole entry): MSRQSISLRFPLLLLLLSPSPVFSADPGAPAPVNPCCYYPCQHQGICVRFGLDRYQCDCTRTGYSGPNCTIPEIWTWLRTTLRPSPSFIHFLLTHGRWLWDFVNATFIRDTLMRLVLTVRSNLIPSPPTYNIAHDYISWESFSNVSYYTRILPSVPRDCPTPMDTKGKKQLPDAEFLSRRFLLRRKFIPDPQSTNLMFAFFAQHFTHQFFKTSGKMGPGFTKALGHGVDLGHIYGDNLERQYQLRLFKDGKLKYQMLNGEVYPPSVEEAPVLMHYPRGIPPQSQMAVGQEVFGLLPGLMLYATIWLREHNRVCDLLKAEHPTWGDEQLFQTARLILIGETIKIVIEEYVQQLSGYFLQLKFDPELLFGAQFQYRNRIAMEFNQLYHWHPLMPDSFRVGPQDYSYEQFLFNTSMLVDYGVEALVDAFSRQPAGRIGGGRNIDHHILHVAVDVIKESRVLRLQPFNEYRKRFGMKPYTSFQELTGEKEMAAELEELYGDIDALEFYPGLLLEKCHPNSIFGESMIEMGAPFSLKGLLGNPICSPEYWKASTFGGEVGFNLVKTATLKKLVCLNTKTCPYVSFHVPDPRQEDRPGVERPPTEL

HUVEC [5] = assay: Antiinflammatory activity in HUVEC assessed as reduction in TNF-alpha-induced E-selectin expression at 30 to 50 uM preincubated for 30 mins followed by TNF-alpha addition and measured after 4 hrs by ELISA; format: functional; settings: dose 30-50 µM, time 4.5 hrs; for Activity: Homo sapiens; in short: as §1

IC50 [3] [µM]	IC50 [4] [µM]	Compound	Activity (HUVEC [1])	IC50 (CCRF-CEM) [µM]	IC50 (MCF7) [µM]	IC50 (HeLa) [µM]	IC50 (BJ) [µM]	Activity (HUVEC [2])	Activity (HUVEC [5])	inhibition at 50 µM (HUVEC [1]) [%]	inhibition (INH) (HUVEC [5]) [%]	IC50 (HUVEC [2]; Homo sapiens, HUVEC) [µM]
–	–	O=C(Cn1cc(/C=N/n2cnnc2)c2ccccc21)Nc1ccc(O)cc1	Active	> 50	> 50	> 50	> 50	–	–	–	–	–
–	–	CC(=O)c1ccc(NC(=O)Cn2cc(/C=N/n3cnnc3)c3ccccc32)cc1	Active	> 50	> 50	> 50	> 50	–	–	–	–	–
5.78	10.8	Cc1ccc(C(=O)n2cc(/C=N/c3c(C)n(C)n(-c4ccccc4)c3=O)c3ccccc32)cc1	–	–	–	–	–	Non-Toxic	Active	–	–	–
–	–	CCOC(=O)c1ccc(NC(=O)Cn2cc(/C=N/c3c(C)n(C)n(-c4ccccc4)c3=O)c3ccccc32)cc1	Active	29.7	38.1	24.8	50	–	–	–	–	–
–	–	Cc1ccc(NC(=O)Cn2cc(/C=N/n3cnnc3)c3ccccc32)cc1	Active	> 50	> 50	> 50	> 50	–	–	–	–	–
9.11	9.25	Cc1c(/N=C/c2cn(C(=O)c3ccc(Cl)cc3)c3ccccc23)c(=O)n(-c2ccccc2)n1C	–	–	–	–	–	Non-Toxic	Active	–	–	–
–	–	Cc1c(/N=C/c2c[nH]c3ccccc23)c(=O)n(-c2ccccc2)n1C	Active	> 50	> 50	> 50	> 50	–	–	–	–	–
–	–	CCOC(=O)c1ccc(NC(=O)Cn2cc(/C=N/n3cnnc3)c3ccccc32)cc1	–	> 50	> 50	> 50	31.3	–	–	15	–	–
–	–	O=C(Cn1cc(/C=N/n2cnnc2)c2ccccc21)Nc1ccccc1	Active	> 50	> 50	> 50	> 50	–	–	–	–	–
–	–	CC(=O)c1ccc(NC(=O)Cn2cc(/C=N/c3c(C)n(C)n(-c4ccccc4)c3=O)c3ccccc32)cc1	Active	42.9	> 50	> 50	> 50	–	–	–	–	–
6.54	7.89	Cc1ccc(C(=O)n2cc(/C=N/n3cnnc3)c3ccccc32)cc1	–	–	–	–	–	Non-Toxic	–	–	33	–
5.98	11.2	Cc1c(/N=C/c2cn(Cc3ccccc3)c3ccccc23)c(=O)n(-c2ccccc2)n1C	–	–	–	–	–	Non-Toxic	Active	–	–	–
6.54	10.4	O=C(c1ccccc1)n1cc(/C=N/n2cnnc2)c2ccccc21	–	–	–	–	–	Non-Toxic	Active	–	–	–
–	–	Cc1ccc(NC(=O)Cn2cc(/C=N/c3c(C)n(C)n(-c4ccccc4)c3=O)c3ccccc32)cc1	Active	42	> 50	> 50	49	–	–	–	–	–
8.11	8.65	O=C(c1ccc(Cl)cc1)n1cc(/C=N/n2cnnc2)c2ccccc21	–	–	–	–	–	Non-Toxic	Active	–	–	–
–	–	C(=N\n1cnnc1)/c1c[nH]c2ccccc12	Active	> 50	> 50	9.9	> 50	–	–	–	–	–
–	–	Cc1c(/N=C/c2cn(CC(=O)Nc3ccccc3)c3ccccc23)c(=O)n(-c2ccccc2)n1C	Active	> 50	> 50	> 50	> 50	–	–	–	–	–
7.54	7.65	Cc1c(/N=C/c2cn(C(=O)c3ccccc3)c3ccccc23)c(=O)n(-c2ccccc2)n1C	–	–	–	–	–	Non-Toxic	Active	–	–	–
–	–	COc1ccc(NC(=O)Cn2cc(/C=N/c3c(C)n(C)n(-c4ccccc4)c3=O)c3ccccc32)cc1	Active	50	> 50	> 50	50	–	–	–	–	–
7.41	9.21	C(=N\n1cnnc1)/c1cn(Cc2ccccc2)c2ccccc12	–	–	–	–	–	–	Active	–	–	14.9
–	–	Cc1c(/N=C/c2cn(CC(=O)Nc3ccc(O)cc3)c3ccccc23)c(=O)n(-c2ccccc2)n1C	Active	> 50	> 50	> 50	50	–	–	–	–	–
–	–	COc1ccc(NC(=O)Cn2cc(/C=N/n3cnnc3)c3ccccc32)cc1	–	> 50	> 50	> 50	> 50	–	–	15	–	–

Compound	IC50 [3] [µM]	IC50 [4] [µM]	Activity (HUVEC [1])	IC50 (CCRF-CEM) [µM]	IC50 (MCF7) [µM]	IC50 (HeLa) [µM]	IC50 (BJ) [µM]	Activity (HUVEC [2])	Activity (HUVEC [5])	inhibition at 50 µM (HUVEC [1]) [%]	inhibition (INH) (HUVEC [5]) [%]	IC50 (HUVEC [2]; Homo sapiens, HUVEC) [µM]
O=c1c(O)c(-c2ccc(O)c(O)c2)oc2cc(O)cc(O)c12 [QUERCETIN]	5.96	–	–	–	–	–	–	–	–	–	–	–
